ChEMBL document CHEMBL1152434, “Probing the fibrate binding specificity of rat liver fatty acid binding protein” (J Med Chem, 2009)
The source made the active and inactive calls. The calls are words filed in the database; no cut-off is given here.

Tests used:
[1] = molecular target: T1, Fatty acid-binding protein, liver (Rattus norvegicus) (UniProt P02692); experiment: Binding affinity to rat recombinant L-FABP low affinity site expressed in Escherichia coli BL21(DE3) assessed as occupancy at a drug-protein molar ratio of 3:1 by NMR chemical shift perturbation method
T1 sequence (whole entry): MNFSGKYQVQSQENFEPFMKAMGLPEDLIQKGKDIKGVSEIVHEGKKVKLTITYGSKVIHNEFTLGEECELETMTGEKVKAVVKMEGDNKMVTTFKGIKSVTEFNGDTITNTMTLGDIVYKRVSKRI

[2] = molecular target: T1, Fatty acid-binding protein, liver (Rattus norvegicus); experiment: Binding affinity to rat recombinant L-FABP high affinity site expressed in Escherichia coli BL21(DE3) assessed as occupancy at a drug-protein molar ratio of 3:1 by NMR chemical shift perturbation method
[3] = molecular target: T2, Fatty acid-binding protein, liver (Rattus norvegicus, UniProt P02692); experiment: Binding affinity to rat recombinant L-FABP high affinity site expressed in Escherichia coli BL21(DE3) at 20 deg C by fluorimetric assay
T2 sequence (P02692 whole entry): T1 sequence (whole entry)
Outline: (§1)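 Steady-state ANS displacement: the fluorescent cavity probe 1-anilino-8-naphthalene sulfonic acid is bound to recombinant rat L-FABP (15N/13C-labelled, purified from E. coli). Fibrates in DMSO are titrated directly into the protein. The fall in ANS fluorescence is plotted against free ligand. A two-site competition nonlinear fit gives EC50, converted to Ki for each site.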

[4] = molecular target: T2, Fatty acid-binding protein, liver; experiment: Binding affinity to rat recombinant L-FABP high affinity site expressed in Escherichia coli BL21(DE3) at 15 deg C by fluorimetric assay; outline: as §1
[5] = molecular target: T2, Fatty acid-binding protein, liver; experiment: Binding affinity to rat recombinant L-FABP high affinity site expressed in Escherichia coli BL21(DE3) at 10 deg C by fluorimetric assay; outline: as §1
[6] = molecular target: T2, Fatty acid-binding protein, liver; experiment: Binding affinity to rat recombinant L-FABP high affinity site expressed in Escherichia coli BL21(DE3) at 25 deg C by fluorimetric assay; outline: as §1
[7] = molecular target: T2, Fatty acid-binding protein, liver; experiment: Binding affinity to rat recombinant L-FABP high affinity site expressed in Escherichia coli BL21(DE3) at 42 deg C by fluorimetric assay; outline: as §1
[8] = molecular target: T2, Fatty acid-binding protein, liver; experiment: Binding affinity to rat recombinant L-FABP high affinity site expressed in Escherichia coli BL21(DE3) at 5 deg C by fluorimetric assay; outline: as §1
[9] = molecular target: T2, Fatty acid-binding protein, liver; experiment: Binding affinity to rat recombinant L-FABP high affinity site expressed in Escherichia coli BL21(DE3) at 30 deg C by fluorimetric assay; outline: as §1
[10] = molecular target: T2, Fatty acid-binding protein, liver; experiment: Binding affinity to rat recombinant L-FABP high affinity site expressed in Escherichia coli BL21(DE3) at 37 deg C by fluorimetric assay; outline: as §1
[11] = molecular target: T2, Fatty acid-binding protein, liver; experiment: Binding affinity to rat recombinant L-FABP low affinity site expressed in Escherichia coli BL21(DE3) at 5 deg C by fluorimetric assay; outline: as §1
[12] = molecular target: T2, Fatty acid-binding protein, liver; experiment: Binding affinity to rat recombinant L-FABP low affinity site expressed in Escherichia coli BL21(DE3) at 25 deg C by fluorimetric assay; outline: as §1
[13] = molecular target: T2, Fatty acid-binding protein, liver; experiment: Binding affinity to rat recombinant L-FABP low affinity site expressed in Escherichia coli BL21(DE3) at 37 deg C by fluorimetric assay; outline: as §1
[14] = molecular target: T2, Fatty acid-binding protein, liver; experiment: Binding affinity to rat recombinant L-FABP low affinity site expressed in Escherichia coli BL21(DE3) at 15 deg C by fluorimetric assay; outline: as §1
[15] = molecular target: T2, Fatty acid-binding protein, liver; experiment: Binding affinity to rat recombinant L-FABP low affinity site expressed in Escherichia coli BL21(DE3) at 20 deg C by fluorimetric assay; outline: as §1
[16] = molecular target: T2, Fatty acid-binding protein, liver; experiment: Binding affinity to rat recombinant L-FABP low affinity site expressed in Escherichia coli BL21(DE3) at 30 deg C by fluorimetric assay; outline: as §1
[17] = molecular target: T2, Fatty acid-binding protein, liver; experiment: Binding affinity to rat recombinant L-FABP low affinity site expressed in Escherichia coli BL21(DE3) at 42 deg C by fluorimetric assay; outline: as §1
[18] = molecular target: T2, Fatty acid-binding protein, liver; experiment: Binding affinity to rat recombinant L-FABP low affinity site expressed in Escherichia coli BL21(DE3) at 10 deg C by fluorimetric assay; outline: as §1

SMILES | Activity [1] | Activity [2] | Kd [3] [nM] | Kd [4] [nM] | Kd [5] [nM] | Kd [6] [nM] | Kd [7] [nM] | Kd [8] [nM] | Kd [9] [nM] | Kd [10] [nM] | Kd [11] [nM] | Kd [12] [nM] | Kd [13] [nM] | Kd [14] [nM] | Kd [15] [nM] | Kd [16] [nM] | Kd [17] [nM] | Kd [18] [nM]
CC(C)(Oc1ccc(C2CC2(Cl)Cl)cc1)C(=O)O (stereo not given) | 85% | 100% | – | – | – | – | – | – | – | – | – | – | – | – | – | – | – | –
CC(C)(Oc1ccc(CCNC(=O)c2ccc(Cl)cc2)cc1)C(=O)O | 93% | inactive | – | – | – | – | – | – | – | – | – | – | – | – | – | – | – | –
Cc1ccc(C)c(OCCCC(C)(C)C(=O)O)c1 | 79% | 100% | – | – | – | – | – | – | – | – | – | – | – | – | – | – | – | –
CCOC(=O)C(C)(C)Oc1ccc(Cl)cc1 [CLOFIBRATE] | inactive | 99% | 7800 | 7300 | 6700 | 8900 | 12000 | 6000 | 9600 | 11000 | – | – | – | – | – | – | – | –
CC(C)OC(=O)C(C)(C)Oc1ccc(C(=O)c2ccc(Cl)cc2)cc1 [FENOFIBRATE] | 100% | 100% | 27 | 24 | 23 | 32 | – | 18 | 41 | 62 | 130 | 250 | 320 | 160 | 200 | 270 | 360 | 150
CC(C)(Oc1ccc(C(=O)c2ccc(Cl)cc2)cc1)C(=O)O [FENOFIBRIC ACID] | 96% | 100% | 220 | 160 | 100 | 340 | – | 94 | 360 | 420 | 18000 | 24000 | 28000 | 20000 | 23000 | 27000 | 29000 | 19000
